Data on 21 compounds can be found in ChEMBL document CHEMBL5038583, “Highly Potent and Selective Butyrylcholinesterase Inhibitors for Cognitive Improvement and Neuroprotection” (J Med Chem, 2021).

Active and inactive are the calls of the source. The calls are words filed in the database; no cut-off is given here.

Data set [1] has as its target Cholinesterase (Equus caballus, UniProt P81908). As to the kind of experiment: Inhibition of equine serum BChE using butyrylthiocholine iodide as substrate preincubated for 5 mins followed by substrate addition and measured after 2 mins by DTNB-reagent based Ellman's method. For orientation: Ellman's reagent forms a yellow product with free thiols.
Data set [2] has as its target Cholinesterase (Equus caballus) (UniProt P81908). As to the kind of experiment: Inhibition of equine serum BChE at 10 uM using butyrylthiocholine iodide as substrate preincubated for 5 mins followed by substrate addition and measured after 2 mins by DTNB-reagent based Ellman's method relative to control. The note with it: time 7.0 min. An outline of the steps:
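Ellman method with equine BChE at 2.5 units/mL in pH 8.0 phosphate buffer with DTNB. Preincubation 5 min at room temperature, then butyrylthiocholine iodide (0.075 M solution) added; absorbance at 412 nm after 2 min. Ethanol sample gives 100% activity. Triplicates, at least three runs.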

For data set [3], the target named is Cholinesterase (Homo sapiens, UniProt P06276). As to the kind of experiment: Inhibition of human serum BChE using butyrylthiocholine iodide as substrate preincubated for 20 mins followed by substrate addition and measured after 2 mins by DTNB-reagent based Ellman's method. A digest of the protocol:
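hBChE at 0.015 units/mL with DTNB in phosphate buffer pH 8.0, preincubated 20 min at room temperature with at least six concentrations (10⁻⁴−10⁻⁹). Butyrylthiocholine iodide (0.075 M solution) added; A412 read after 2 min at 25 °C. IC50 from % activity vs log concentration; triplicates in at least three runs.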

Data set [4] has as its system BV-2. The experiment in a line: Cytotoxicity against mouse BV-2 cells assessed as survival rate at 100 uM incubated for 24 hrs by MTT assay. Type of data set: functional. An outline of the steps: (§1)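 Cells seeded at 1 × 10⁴/well in DMEM with 10% FBS and left overnight, then given compound (DMSO stock diluted in DMEM) for 24 h at 37 °C. MTT added for 4 h, formazan dissolved in DMSO, absorbance read at 492 nm. Viability taken as OD treated/OD DMEM × 100%; IC50 from three independent experiments, mean SD.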
For orientation: Formazan colour is commonly taken as a measure of viable cells.

Data set [5] has as its system Mus musculus. As to the kind of experiment: Anti-alzheimer activity in amyloid beta(1 to 42)-induced ICR mouse model of cognitive impairment assessed as simplification of trajectories at 15 mg/kg, ig administered at days 2 to 14 by Morris water maze test. Type of data set: functional, organism-based. An outline of the steps: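 ICR mice, n = 8 per group. Aggregated Aβ1-42 (5 mM DMSO stock incubated 24 h at 37 °C in saline at 2 mg/mL) given 10 μg per mouse icv on day 1; saline icv for sham. Compound 15 mg/kg intragastric on days 2−14; donepezil reference. Morris water maze training days 9−13, probe trial day 14; tracks recorded; mean ± SD.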

Data set [6] concerns PC-12. As to the kind of experiment: Cytotoxicity against rat PC-12 cells assessed as survival rate at 10 uM incubated for 24 hrs by MTT assay. Type of data set: functional. An outline of the steps:
as §1

Data set [7] in a line: Effective permeability of the compound in pH 7.4 PBS/EtOH (70:30) at 100 ug/ml incubated for 18 hrs by PAMPA-BBB assay. The following applies: dose 100 µg/ml, read-out: Peff. Type of data set: ADME. A digest of the protocol: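 PAMPA-BBB with porcine brain lipid in dodecane (20 mg/mL) on PVDF filter. Donor holds compound at 100 μg/mL final (from 5 mg/mL DMSO stock) in PBS pH 7.4/EtOH 70:30; acceptor holds the same buffer. Incubated 18 h at 25 °C; donor and acceptor concentrations by UV at five wavelengths. Four wells, at least three runs, nine permeability standards; mean ± SD.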
(The PAMPA barrier holds no transporters, so it reflects passive diffusion.)

Data set [8] has as its system HepG2. As to the kind of experiment: Cytotoxicity against human HepG2 cells assessed as survival rate at 100 uM incubated for 24 hrs by MTT assay. Type of data set: functional. An outline of the steps: as §1
A short description of data set [9]: Hepatotoxicity in ICR mouse assessed as morphological changes in liver at 1 g/kg, ig administered daily for 14 days analysed after 22 hrs post-administration by hematoxylin and eosin staining based analysis. The note with it: in vivo, po, 1000 mg/kg, 336 h, time 14 day. Type of data set: toxicity, tissue-based. A digest of the protocol:
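Liver from male mice taken 22 h after compound or vehicle; hematoxylin−eosin staining, viewed at ×100.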

For data set [10], the system named is Mus musculus. The experiment in a line: Anti-alzheimer activity in amyloid beta(1 to 42)-induced ICR mouse model of cognitive impairment assessed as enhanced alternation performance by measuring total number of arm entries at 15 mg/kg, ig administered at days 2 to 14 and measured on day 15 by Y-maze test. Type of data set: functional. An outline of the steps: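 Oligomerized Aβ1-42 (10 μg per mouse, icv) given on day 1; saline icv for sham. Dosing 15 mg/kg ig on days 2−14 (donepezil as positive control), n = 8. Spontaneous alternation read on day 15 in a three-arm grey PVC Y maze, arms at 120°. Mean SD.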

Data set [11] has as its system SH-SY5Y. As to the kind of experiment: Cytotoxicity against human SH-SY5Y cells assessed as survival rate at 100 uM incubated for 24 hrs by MTT assay. Type of data set: functional. An outline of the steps: as §1
Data set [12] relates to Mus musculus. The experiment in a line: Anti-alzheimer activity in amyloid beta(1 to 42)-induced ICR mouse model of cognitive impairment assessed as reduction in escape latency time at 15 mg/kg, ig administered at days 2 to 14 by Morris water maze test. Type of data set: functional. A digest of the protocol: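 Mouse model by icv oligomerized Aβ1-42 (10 μg/mouse, aggregated 24 h at 37 °C in saline) on day 1; 15 mg/kg ig on days 2−14, n = 8. Morris water maze training on days 9−13, probe trial day 14, escape latency and track recorded. Mean SD.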

Data set [13] can be described thus: Hepatotoxicity in ICR mouse assessed as change in alanine aminotransferase activity at 1 g/kg, ig administered daily for 14 days measured upto 36 hrs post-administration. Type of data set: toxicity. The following applies: in vivo, po, 1000 mg/kg, 336 h, time 14 day. A digest of the protocol:
(§2)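 Heparinized serum from ICR mice taken at 8, 22 and 36 h after oral compound or saline control; AST and ALT activities measured.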

A short description of data set [14]: Hepatotoxicity in ICR mouse assessed as change in aspartate aminotransferase activity at 1 g/kg, ig administered daily for 14 days measured upto 36 hrs post-administration. Type of data set: toxicity. The following applies: in vivo, po, 1000 mg/kg, 336 h, time 14 day. A digest of the protocol: as §2
Data set [15] concerns Mus musculus. As to the kind of experiment: Antialzheimer activity in ICR mouse assessed as reduction in scopolamine-induced cognitive impairment at 30 mg/kg, ig administered for 10 consecutive days by Morris water maze test. Type of data set: functional, organism-based. The following applies: time 10.0 day. An outline of the steps:
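Male ICR mice (8−10 weeks, 18−20 g), n = 8 per group. Compound at 15 or 30 mg/kg intragastric in DMSO/saline (10:90), given 30 min before scopolamine 3 mg/kg i.p., for 10 consecutive days; tacrine 15 mg/kg as reference. Morris water maze: 5 days of training, probe trial on day 6 with platform removed. Escape latency and trajectory recorded; mean ± SD.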

Data set [16] in a line: Metabolic stability in human liver microsomes assessed as intrinsic clearance at 1 uM measured upto 45 mins in presence of NADPH by LC/MS/MS analysis. Type of data set: ADME, Microsome. The following applies: read-out: CLH. A digest of the protocol: (§3)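 Human liver microsomes 0.5 mg/mL, compound 1 μM final, NADPH 2 mM, at 37 °C. Reactions stopped at 0, 5, 15, 30 and 45 min with acetonitrile containing imipramine internal standard. LC/MS/MS quantitation relative to 0 min; initial rates used for t1/2 and intrinsic clearance; ketanserin as assay control. Mean of two independent experiments.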

The nature of data set [17]: Toxicity in ICR mouse assessed as increase in body weight administered for 14 days and measured daily. The note with it: in vivo, 15 mg/kg, 336 h.
Data set [18] is described as follows: Acute toxicity in ICR mouse assessed as animal death at […]. The following applies: in vivo, po, 1000 mg/kg, 336 h.
Data set [19] is described as follows: Metabolic stability in human liver microsomes assessed as half life at 1 uM measured upto 45 mins in presence of NADPH by LC/MS/MS analysis. Type of data set: ADME, Microsome. An outline of the steps: as §3
Data set [20] in a line: Acute toxicity in ICR mouse assessed as abnormal behaviour at 1 g/kg, ig administered […]. The following applies: in vivo, po, 1000 mg/kg. An outline of the steps: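 Single dose of 1 g/kg given intragastrically on day 1 to overnight-fasted mice (15−18 g), suspended in 5% DMSO, 40% PEG 400, 55% saline. Male and female groups (n = 9), with vehicle controls. Death, daily behaviour and body mass followed over the next 2 weeks.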

Data set [21] concerns L02. The experiment in a line: Cytotoxicity against human L02 cells assessed as survival rate at 100 uM incubated for 24 hrs by MTT assay. Type of data set: functional. A digest of the protocol:
as §1

Cholinesterase (Equus caballus, UniProt P81908), sequence (P81908 whole entry): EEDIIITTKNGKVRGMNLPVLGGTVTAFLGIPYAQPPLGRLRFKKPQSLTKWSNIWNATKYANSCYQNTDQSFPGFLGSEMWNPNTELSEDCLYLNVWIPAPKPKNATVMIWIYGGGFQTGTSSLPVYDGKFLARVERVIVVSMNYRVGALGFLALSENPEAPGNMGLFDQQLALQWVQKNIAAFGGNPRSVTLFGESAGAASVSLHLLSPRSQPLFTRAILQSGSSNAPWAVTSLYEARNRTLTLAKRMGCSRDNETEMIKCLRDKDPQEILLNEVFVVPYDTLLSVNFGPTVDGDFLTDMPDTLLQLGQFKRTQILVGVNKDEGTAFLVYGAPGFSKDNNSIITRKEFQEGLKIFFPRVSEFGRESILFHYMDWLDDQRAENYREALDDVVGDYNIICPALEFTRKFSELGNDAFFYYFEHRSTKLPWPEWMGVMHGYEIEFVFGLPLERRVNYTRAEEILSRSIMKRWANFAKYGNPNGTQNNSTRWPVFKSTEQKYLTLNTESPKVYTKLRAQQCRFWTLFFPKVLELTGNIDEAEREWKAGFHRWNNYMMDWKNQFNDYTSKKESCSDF
Cholinesterase (Equus caballus), sequence (P81908 whole entry): as above
Cholinesterase (Homo sapiens, UniProt P06276), sequence (P06276 whole entry): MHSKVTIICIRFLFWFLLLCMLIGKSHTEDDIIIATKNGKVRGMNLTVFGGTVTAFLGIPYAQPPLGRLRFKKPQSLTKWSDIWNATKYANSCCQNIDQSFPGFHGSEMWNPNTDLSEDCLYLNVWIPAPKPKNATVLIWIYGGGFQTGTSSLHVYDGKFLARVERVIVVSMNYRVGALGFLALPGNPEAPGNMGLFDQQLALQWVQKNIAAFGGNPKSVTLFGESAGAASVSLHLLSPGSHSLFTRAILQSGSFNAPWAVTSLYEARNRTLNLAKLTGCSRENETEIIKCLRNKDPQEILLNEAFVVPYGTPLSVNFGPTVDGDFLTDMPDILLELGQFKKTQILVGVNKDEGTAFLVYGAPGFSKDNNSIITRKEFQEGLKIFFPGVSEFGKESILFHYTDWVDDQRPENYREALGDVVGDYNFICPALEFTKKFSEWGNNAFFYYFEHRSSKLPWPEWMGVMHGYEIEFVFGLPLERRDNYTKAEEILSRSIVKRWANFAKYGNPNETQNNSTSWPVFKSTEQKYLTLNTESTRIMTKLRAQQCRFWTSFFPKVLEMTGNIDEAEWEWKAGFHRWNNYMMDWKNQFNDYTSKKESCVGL

For `CC(=O)Nc1ccc(NC(=O)Cn2c(-c3nonc3N)nc3ccccc32)cc1`, half-maximal inhibition in data set [1] (IC50) required 6540 nM.
Same read-out and setting: the same measure for `Nc1nonc1-c1nc2ccccc2n1CCC(=O)Nc1ccc2ncccc2c1`: 253 nM; for `CC(=O)Nc1cccc(NC(=O)Cn2c(-c3nonc3N)nc3ccccc32)c1`: 1130 nM.
For `Nc1nonc1-c1nc2ccccc2n1CC(=O)Nc1ccc(Br)cc1`, the inhibition (as a rule, the drop in the measured response relative to a control, in per cent) in data set [2] was less than 50%.
Turning to `Nc1nonc1-c1nc2ccccc2n1CC(=O)Nc1cccc(F)c1F`, the half-maximal inhibitory concentration (IC50) (in general, the point on the concentration scale where inhibition reaches its midpoint) in data set [1] came to 270 nM.
As to `Nc1nonc1-c1nc2ccccc2n1CC(=O)Nc1ccccc1F`, the IC50 in [1] stood at 124 nM.
On to `Nc1nonc1-c1nc2ccccc2n1CC(=O)Nc1ccc(Br)c2ccccc12`, for which the IC50 in data set [3] was determined as 32 nM; in data set [1], 6 nM. The Activity is listed as 55.66% in [4]; 52.21% in data set [6]; 73.24% in data set [8]; “Non-Toxic” in data set [9]; 62.37% in data set [11]; “Non-Toxic” in [13]. Besides, the Activity result in data set [14] is recorded as “Non-Toxic”; in data set [17] it was “Toxic”; in data set [18], “Non-Toxic”; in data set [20], “Non-Toxic”; in data set [21], 86.55%. For the same compound, the outcome in data set [5], in data set [10], in data set [12] and in data set [15] was Active. In data set [7], the Papp at 18 h, 100 ug/ml was 11.7 ×10⁻⁶ cm/s. Further, the CLint scaled at 1 µM in [16] turned out to be 54 mL/min/kg. The half-life (as a rule, how long it takes for the measured level to halve) at 1 µM in data set [19] amounted to 32.2 min.
As to `Cc1cc2nc(-c3nonc3N)n(CC(=O)Nc3cccc4ccccc34)c2cc1C`, in data set [1], the midpoint of inhibition, the IC50, lay at 108 nM.
Same read-out and setting: the result for `Cc1cccc(NC(=O)Cn2c(-c3nonc3N)nc3ccccc32)c1C` reads 326 nM.
With `Nc1ccccc1-c1nc2ccccc2n1CC(=O)Nc1ccc2ncccc2c1`, in data set [2], the inhibition was less than 50%.
Take `Nc1nonc1-c1nc2ccccc2n1CC(=O)Nc1cccc(Br)c1`: the figures for the IC50 in data set [3] and in [1] were 212 nM and 83 nM, respectively.
For the compound `Nc1nonc1-c1nc2ccccc2n1CC(=O)Nc1ccc2ccccc2n1`, inhibition in [1] was half-maximal at 507 nM (IC50).
Regarding `O=C(Cn1c(-c2ccoc2)nc2ccccc21)Nc1ccc2ncccc2c1`, in [2], the inhibition is less than 50%.
Consider `Cc1cc2nc(-c3nonc3N)n(CC(=O)Nc3ccc4ncccc4c3)c2cc1C`, for which, in [1], the half-inhibitory concentration (IC50) was determined as 11300 nM.
Still for that read-out and setting: the same measure for `Cc1cc2nc(-c3nonc3N)n(CC(=O)Nc3cnc4ccccc4c3)c2cc1C`: 28500 nM; for `Nc1nonc1-c1nc2ccccc2n1CC(=O)Nc1ccc2c(c1)OCO2`: 2210 nM.
As to `Nc1nonc1-c1nc2ccccc2n1CC(=O)Nc1ccc(-c2ccccc2)cc1`, in [2], the inhibition was less than 50%.
Still for that read-out and setting: the same measure for `Nc1nonc1-c1nc2ccccc2n1CC(=O)Nc1ccc(Cl)cc1`: less than 50%.
On to `N#Cc1cccc(NC(=O)Cn2c(-c3nonc3N)nc3ccccc32)c1`, for which the results for the IC50 in data set [3] and in [1] were 250 nM and 51 nM, respectively.
In the case of `CC(=O)c1ccc(NC(=O)Cn2c(-c3nonc3N)nc3ccccc32)cc1`, the IC50 in data set [1] stood at 2270 nM.
Still for that read-out and setting: the result for `Nc1nonc1-c1nc2ccccc2n1CC(=O)Nc1cccc2ncccc12` reads 920 nM.
